Measured values from ChEMBL document CHEMBL1127684, “Enkephalin analogs as systemically active antinociceptive agents: O- and N-alkylated derivatives of the dipeptide amide L-2,6-dimethyltyrosyl-N-(3-phenylpropyl)-D-alaninamide” (J Med Chem, 1994).
Activity calls are given as the source filed them. No cut-off for these calls is given here.

Legend:
[1] = target: T1, Delta-type opioid receptor (Rattus norvegicus, UniProt P33533); test: Displacement of [3H]DSLET from rat brain membrane delta opioid receptor
T1 sequence (P33533 whole entry): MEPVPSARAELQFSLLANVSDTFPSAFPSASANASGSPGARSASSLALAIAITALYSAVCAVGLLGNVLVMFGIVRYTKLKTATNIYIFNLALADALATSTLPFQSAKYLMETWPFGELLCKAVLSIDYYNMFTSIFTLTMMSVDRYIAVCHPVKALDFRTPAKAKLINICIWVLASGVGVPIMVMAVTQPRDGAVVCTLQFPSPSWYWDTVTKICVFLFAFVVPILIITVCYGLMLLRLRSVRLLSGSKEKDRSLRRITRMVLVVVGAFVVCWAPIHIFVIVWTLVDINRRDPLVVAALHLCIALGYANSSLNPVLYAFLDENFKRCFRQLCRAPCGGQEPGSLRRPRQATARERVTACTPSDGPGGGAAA
Method in brief: (§1)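 Forebrain membranes from male Sprague-Dawley rats (150–300 g, cerebellum and hindbrain removed), washed and preincubated 1 h at 25 °C. Binding run in triplicate at 37 °C in 50 mM Tris/HCl pH 7.4, ~1 mg/mL protein, [3H]DSLET 1.0 nM, with varying compound concentrations. Nonspecific binding defined with 10 μM levorphanol. IC50 taken from log-logit plots of concentration vs percent displacement.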

Mu-type opioid receptor [2] = target: T2, Mu-type opioid receptor (Rattus norvegicus, UniProt P33535); test: Affinity for mu opioid receptor was measured by displacement of tritiated DAMGO from rat brain membranes; type: cell membranes, Membrane
T2 sequence (P33535 whole entry): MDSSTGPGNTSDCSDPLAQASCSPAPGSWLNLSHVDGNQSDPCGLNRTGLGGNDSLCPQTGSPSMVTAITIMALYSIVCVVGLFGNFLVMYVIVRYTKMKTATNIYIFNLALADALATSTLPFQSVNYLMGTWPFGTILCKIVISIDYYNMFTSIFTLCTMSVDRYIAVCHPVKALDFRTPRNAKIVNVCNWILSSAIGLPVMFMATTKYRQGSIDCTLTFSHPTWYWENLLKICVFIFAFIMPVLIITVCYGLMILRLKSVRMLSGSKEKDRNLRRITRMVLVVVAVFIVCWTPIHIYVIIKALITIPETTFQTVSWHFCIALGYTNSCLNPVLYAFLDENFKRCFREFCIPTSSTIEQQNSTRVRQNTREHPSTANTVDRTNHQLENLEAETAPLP
Method in brief: (§2)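 Forebrain membranes from male Sprague-Dawley rats (150–300 g, cerebellum and hindbrain removed), washed and preincubated 1 h at 25 °C. Binding run in triplicate at 37 °C in 50 mM Tris/HCl pH 7.4, ~1 mg/mL protein, [3H]DAMGO 2.0 nM, with varying compound concentrations. Nonspecific binding defined with 10 μM levorphanol. IC50 taken from log-logit plots of concentration vs percent displacement.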

Mu-type opioid receptor [3] = target: T2, Mu-type opioid receptor; test: Inhibitory concentration was evaluated against mu opioid receptor by the displacement of tritiated DAMGO from rat brain membranes; type: cell membranes, Membrane; method in brief: as §2
Opioid receptor = Opioid receptor (Rattus norvegicus, UniProt P33533+P34975+P33535); test: Affinity for the opioid receptor by displacement of tritiated naloxone from rat brain membranes.; type: cell membranes, Membrane
Method in brief: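 Rat brain membranes with the cerebellum removed. Competition against [3H]naloxone as a nonselective opioid label, with the radioligand at or near its Kd. Reported as IC50 (nM).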

Mus musculus [4] = test: Effective dose administered subcutaneously in mouse writhing assay; type: functional
Method in brief: (§3)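 Mouse phenylbenzoquinone-induced abdominal stretch (writhing) assay with subcutaneous dosing. […] 10 mg/kg was the highest dose tested.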

[5] = target: T1, Delta-type opioid receptor; test: (§4) Inhibitory concentration was evaluated against delta opioid receptor by the displacement of tritiated DSLET from rat brain membranes; type: functional, cell membranes, Membrane; method in brief: as §1
Mus musculus [6] = test: Effective dose administered intragastricly in mouse writhing assay; No significant inhibition at 10 mg/kg, the highest dose tested; type: functional, organism-based; design: dose 10 mg/kg
[7] = target: Kappa-type opioid receptor (Rattus norvegicus, UniProt P34975); test: Inhibitory concentration was evaluated against kappa opioid receptor by displacement of tritiated U-69593 from rat brain membranes; type: cell membranes, Membrane
Kappa-type opioid receptor, sequence (P34975 whole entry): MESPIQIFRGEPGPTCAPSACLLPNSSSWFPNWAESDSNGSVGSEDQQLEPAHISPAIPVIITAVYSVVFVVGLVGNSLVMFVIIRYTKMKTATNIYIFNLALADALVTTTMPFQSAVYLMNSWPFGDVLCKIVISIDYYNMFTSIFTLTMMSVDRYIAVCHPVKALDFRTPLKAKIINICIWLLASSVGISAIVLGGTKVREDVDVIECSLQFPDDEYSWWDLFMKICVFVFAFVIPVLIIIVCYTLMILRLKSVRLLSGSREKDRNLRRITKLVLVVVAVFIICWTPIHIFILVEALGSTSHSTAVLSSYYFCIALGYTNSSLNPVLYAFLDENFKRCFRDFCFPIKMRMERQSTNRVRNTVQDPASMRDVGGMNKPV

Mus musculus [8] = test: Effective dose administered subcutaneously in mouse writhing assay; No significant inhibition at 10 mg/kg, the highest dose tested; type: functional, organism-based; design: dose 10 mg/kg; method in brief: as §3
[9] = target: T1, Delta-type opioid receptor; test: as §4; type: cell membranes, Membrane; method in brief: as §1
Mus musculus [10] = test: Effective dose administered subcutaneously in mouse writhing assay; not significant; type: functional, organism-based; method in brief: as §3
Mus musculus [11] = test: Effective dose administered intragastricly in mouse writhing assay; type: functional; conditions: po
[12] = Mus musculus, sc, read-out: ED50

Compound	IC50 [1]	IC50 (Mu-type opioid receptor [2])	IC50 (Opioid receptor)	ED50 (Mus musculus [4]; [12])	ED50 (Mus musculus [6])	ED50 (Mus musculus [8])	ED50 (Mus musculus [11])	further results
Cc1cc(OCc2ccc(F)cc2)cc(C)c1CC(N)C(=O)N[C@H](C)C(=O)NCCCc1ccccc1 (some centres not stated)	385 nM	17.5 nM	18 nM	2.7 mg/kg	inactive			IC50 (Mu-type opioid receptor [3]): 8.73 nM; IC50 [5]: 367 nM; IC50 [7]: 10800 nM
Cc1cc(OCc2ccc(C#N)cc2)cc(C)c1CC(N)C(=O)N[C@H](C)C(=O)NCCCc1ccccc1 (some centres not stated)	> 1000 nM	28.6 nM	17 nM		inactive	inactive		
COc1cc(C)c(C[C@H](N)C(=O)N[C@H](C)C(=O)NCCCc2ccccc2)c(C)c1 (stereo in doubt; 20b) [listing 1 of 2 here]					inactive			
Cc1cc(O)cc(C)c1C[C@H](N)C(=O)N(CC1CC1)[C@H](C)C(=O)NCCCc1ccccc1 (stereo in doubt; 18c) [listing 1 of 2 here]	409 nM	23.7 nM						
Cc1cc(O)cc(C)c1C[C@H](N)C(=O)N(CC1CC1)[C@H](C)C(=O)NCCCc1ccccc1 (stereo in doubt; 18b) [listing 1 of 2 here]					inactive			
COc1cc(C)c(C[C@H](N)C(=O)N[C@H](C)C(=O)NCCCc2ccccc2)c(C)c1 (stereo in doubt; 20b) [listing 2 of 2 here]	> 1000 nM	57 nM	50 nM					IC50 (Mu-type opioid receptor [3]): 32 nM; ED50 (Mus musculus [4]): 0.7 mg/kg; IC50 [9]: 2090 nM; IC50 [7]: 19800 nM
Cc1cc(O)cc(C)c1CC(N)C(=O)N[C@H](C)C(=O)N(C)CCCc1ccccc1 (some centres not stated)			300 nM		inactive	inactive		
C=CCN(C(=O)[C@@H](N)Cc1c(C)cc(O)cc1C)[C@H](C)C(=O)NCCCc1ccccc1			280 nM		inactive			ED50 (Mus musculus [10]): inactive
Cc1ccccc1COc1cc(C)c(CC(N)C(=O)N[C@H](C)C(=O)NCCCc2ccccc2)c(C)c1 (some centres not stated)					inactive	inactive		
Cc1cc(O)cc(C)c1C[C@H](N)C(=O)N(C)[C@H](C)C(=O)NCCCc1ccccc1	4.4 nM	0.1 nM		0.07 mg/kg			3.1 mg/kg	IC50 (Mu-type opioid receptor [3]): 0.2 nM; IC50 [9]: 8 nM; IC50 [7]: 316 nM
C=CCOc1cc(C)c(CC(N)C(=O)N[C@H](C)C(=O)NCCCc2ccccc2)c(C)c1 (some centres not stated)	600 nM			12.4 mg/kg			14.9 mg/kg	
Cc1cc(OCc2ccc([N+](=O)[O-])cc2)cc(C)c1CC(N)C(=O)N[C@H](C)C(=O)NCCCc1ccccc1 (some centres not stated)	127 nM	3.5 nM	2.9 nM	2.3 mg/kg			6.8 mg/kg	
Cc1cc(O)cc(C)c1CC(N)C(=O)N(CC1CC1)[C@H](C)C(=O)NCCCc1ccccc1 (some centres not stated)			10 nM	2.4 mg/kg	inactive			
Cc1cc(O)cc(C)c1C[C@H](N)C(=O)N(CC1CC1)[C@H](C)C(=O)NCCCc1ccccc1 (stereo in doubt; 18c) [listing 2 of 2 here]					inactive	inactive		
Cc1cc(OCc2ccc(C(C)(C)C)cc2)cc(C)c1CC(N)C(=O)N[C@H](C)C(=O)NCCCc1ccccc1 (some centres not stated)			0.5 nM		inactive	inactive		
Cc1cc(OCc2ccc(C(=O)O)cc2)cc(C)c1CC(N)C(=O)N[C@H](C)C(=O)NCCCc1ccccc1 (some centres not stated)	882 nM	12.3 nM			inactive	inactive		
Cc1cc(O)cc(C)c1CC(N)C(=O)N[C@H](C)C(=O)NCCCc1ccccc1 (some centres not stated)	8.6 nM	0.2 nM	0.1 nM	0.5 mg/kg			2 mg/kg	IC50 (Mu-type opioid receptor [3]): 0.13 nM; IC50 [9]: 9.57 nM; IC50 [7]: 221 nM
CN[C@H](Cc1c(C)cc(O)cc1C)C(=O)N[C@H](C)C(=O)NCCCc1ccccc1			1800 nM		inactive	inactive		
Cc1cc(OCc2ccc(C(=O)O)cc2)cc(C)c1C[C@H](N)C(=O)N[C@H](C)C(=O)NCCCc1ccccc1			83 nM		inactive	inactive		
CN[C@@H](Cc1c(C)cc(O)cc1C)C(=O)N[C@H](C)C(=O)NCCCc1ccccc1			140 nM		inactive	inactive		
Cc1cc(O)cc(C)c1C[C@H](N)C(=O)N(CC1CC1)[C@H](C)C(=O)NCCCc1ccccc1 (stereo in doubt; 18b) [listing 2 of 2 here]	9.4 nM	0.4 nM		0.5 mg/kg				IC50 (Mu-type opioid receptor [3]): 0.5 nM; IC50 [9]: 10 nM; IC50 [7]: 1000 nM
Cc1cc(O)cc(C)c1CC(N)C(=O)N(C)[C@H](C)C(=O)NCCCc1ccccc1 (some centres not stated)			0.6 nM	1.7 mg/kg			1.3 mg/kg	
CCOc1cc(C)c(CC(N)C(=O)N[C@H](C)C(=O)NCCCc2ccccc2)c(C)c1 (some centres not stated)			130 nM		inactive	inactive		
Cc1cc(O)cc(C)c1CC(C)(N)C(=O)N[C@H](C)C(=O)NCCCc1ccccc1 (some centres not stated)	64 nM	2 nM	150 nM	3 mg/kg			3.7 mg/kg	IC50 (Mu-type opioid receptor [3]): 1.1 nM; IC50 [9]: 124 nM; IC50 [7]: 1380 nM
CNC(Cc1c(C)cc(OCc2ccccc2)cc1C)C(=O)N[C@H](C)C(=O)NCCCc1ccccc1 (some centres not stated)			53 nM	~10 mg/kg	inactive			
C=CCN(C(=O)C(N)Cc1c(C)cc(O)cc1C)[C@H](C)C(=O)NCCCc1ccccc1 (some centres not stated)			1.3 nM	0.7 mg/kg	inactive			
COc1cc(C)c(CC(N)C(=O)N[C@H](C)C(=O)NCCCc2ccccc2)c(C)c1 (some centres not stated)			290 nM	4.3 mg/kg			2.3 mg/kg	
Cc1cc(OCc2ccccc2)cc(C)c1C[C@@H](N)C(=O)N[C@H](C)C(=O)NCCCc1ccccc1			22 nM	2.3 mg/kg			12.9 mg/kg	IC50 (Mu-type opioid receptor [3]): 44.7 nM; IC50 [9]: 1800 nM; IC50 [7]: 17500 nM
COc1cc(C)c(C[C@H](N)C(=O)N[C@H](C)C(=O)NCCCc2ccccc2)c(C)c1 (stereo in doubt; 20c)			420 nM				2.7 mg/kg	ED50 (Mus musculus [4]): 3.5 mg/kg
Cc1cc(OCc2ccccc2)cc(C)c1C[C@H](N)C(=O)N[C@H](C)C(=O)NCCCc1ccccc1	55 nM	4 nM	360 nM	1.8 mg/kg			2.4 mg/kg	IC50 (Mu-type opioid receptor [3]): 0.92 nM; IC50 [9]: 133 nM; IC50 [7]: 2520 nM
